Test results published in ChEMBL document CHEMBL1133340, “Design, synthesis, and structure-activity relationship studies of ATP analogues as DNA gyrase inhibitors” (2000).
Values after ≈ are worked out from the molar mass of the structure shown. Values belong to the molecule of their own block, whether it stands above or below them.

How the values were obtained:
[1] = target: T1, DNA gyrase (Escherichia coli) (UniProt P0AES6+P0AES4); assay: Maximum non-effective concentration against in vitro Escherichia coli DNA gyrase supercoiling activity was determined by coupled spectrophotometric ATPase assay; format: protein-complex assay
Summary of the method: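 E. coli DNA gyrase ATPase activity measured in a coupled spectrophotometric system with pyruvate kinase and lactate dehydrogenase, following NADH disappearance as ATP is consumed; supercoiling assay used for validation. Value reported as maximum non-effective concentration (MNEC), the highest inhibitor concentration showing no gyrase inhibition.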

Staphylococcus aureus [2] = assay: Compound was tested in vitro for antibacterial activity against Staphylococcus aureus Smith QR-54; format: functional
Summary of the method: (§1)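 MIC by 2-fold agar dilution on Mueller-Hinton agar, inoculum 10⁴ CFU per spot.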

Staphylococcus aureus [3] = assay: Compound was tested in vitro for antibacterial activity against Staphylococcus aureus ATCC 25923; format: functional; summary of the method: as §1
Staphylococcus aureus [4] = assay: Compound was tested in vitro for antibacterial activity against Staphylococcus aureus NovoR; format: functional; summary of the method: as §1
Staphylococcus aureus [5] = assay: Compound was tested in vitro for antibacterial activity against Staphylococcus aureus H19982; format: functional; summary of the method: as §1
Staphylococcus aureus [6] = assay: Compound was tested in vitro for antibacterial activity against Staphylococcus aureus Smith; format: functional; summary of the method: as §1
Enterococcus faecium = assay: Compound was tested in vitro for antibacterial activity against Enterococcus faecium vanA E23-8; format: functional; summary of the method: as §1
Staphylococcus aureus [7] = assay: Compound was tested in vitro for antibacterial activity against Staphylococcus aureus Coum-R; format: functional; summary of the method: as §1
[8] = target: T1, DNA gyrase (Escherichia coli)
[9] = test system: Staphylococcus epidermidis; assay: Compound was tested in vitro for antibacterial activity against Staphylococcus epidermidis ATCC 14990; format: functional; summary of the method: as §1
Streptococcus pyogenes = assay: Compound was tested in vitro for antibacterial activity against Streptococcus pyogenes beta15; format: functional; summary of the method: as §1

Compound: CCc1nn(-c2cc(Cl)cc(Cl)c2)c2nc(Sc3cccc(C(=O)O)c3)nc(N)c12
MIC (Staphylococcus aureus [2]): 2 µg/mL (≈ 4.34 µM)
MIC (Staphylococcus aureus [3]): 16 µg/mL (≈ 34.8 µM)
MIC (Staphylococcus aureus [4]): 32 µg/mL (≈ 69.5 µM)
MIC (Staphylococcus aureus [5]): 4 µg/mL (≈ 8.69 µM)
MIC (Staphylococcus aureus [6]): 16 µg/mL (≈ 34.8 µM)
MIC (Enterococcus faecium): > 32 µg/mL
MIC (Staphylococcus aureus [7]): 32 µg/mL (≈ 69.5 µM)
MNEC [8]: 0.25 µg/mL
MIC [9]: 0.5 µg/mL (≈ 1.09 µM)

Compound: COc1ccc(-c2cnn3c(N)nc(Oc4ccc5c(O)cc(=O)oc5c4)nc23)cc1OC
MNEC [8]: 0.1 µg/mL

Compound: CCc1nn(-c2cc(Cl)cc(Cl)c2)c2nc(Sc3cccc(C(=O)O)c3)nc(NC3CC3)c12
MNEC [8]: 8 µg/mL

Compound: Cc1nn2c(N)nc(Sc3cccc(C(=O)O)c3)nc2c1C#N
MNEC [8]: 0.5 µg/mL

Compound: CCNc1nc(Sc2cccc(C(=O)O)c2)nc2c1c(CC)nn2-c1cc(Cl)cc(Cl)c1
MNEC [8]: 8 µg/mL

Compound: CCc1nn(-c2cccc(F)c2)c2nc(Sc3cccc(C(=O)O)c3)nc(N)c12
MNEC [8]: 8 µg/mL

Compound: Nc1nc(Sc2cccc(C(=O)O)c2)nc2c(-c3ccc(Cl)c(Cl)c3)cnn12
MIC (Staphylococcus aureus [2]): > 32 µg/mL
MIC (Staphylococcus aureus [3]): > 32 µg/mL
MIC (Streptococcus pyogenes): 0.5 µg/mL (≈ 1.16 µM)
MIC (Staphylococcus aureus [4]): > 32 µg/mL
MIC (Staphylococcus aureus [5]): > 32 µg/mL
MIC (Staphylococcus aureus [6]): > 32 µg/mL
MIC (Enterococcus faecium): 32 µg/mL (≈ 74 µM)
MIC (Staphylococcus aureus [7]): > 32 µg/mL
MNEC [8]: 1 µg/mL
MIC [9]: 4 µg/mL (≈ 9.25 µM)

Compound: Nc1nc(Sc2cccc(C(=O)O)c2)nc2c1cnn2-c1cc(Cl)cc(Cl)c1
MNEC [8]: 1 µg/mL

Compound: CO[C@@H]1[C@@H](OC(N)=O)[C@@H](O)[C@H](Oc2ccc3c(O)c(NC(=O)c4ccc(O)c(CC=C(C)C)c4)c(=O)oc3c2C)OC1(C)C [NOVOBIOCIN]
MIC (Staphylococcus aureus [2]): 8 µg/mL (≈ 13.1 µM)
MIC (Staphylococcus aureus [3]): 0.25 µg/mL (≈ 0.408 µM)
MIC (Streptococcus pyogenes): 2 µg/mL (≈ 3.26 µM)
MIC (Staphylococcus aureus [4]): 8 µg/mL (≈ 13.1 µM)
MIC (Staphylococcus aureus [5]): 0.25 µg/mL (≈ 0.408 µM)
MIC (Staphylococcus aureus [6]): 0.25 µg/mL (≈ 0.408 µM)
MIC (Enterococcus faecium): 8 µg/mL (≈ 13.1 µM)
MIC (Staphylococcus aureus [7]): 16 µg/mL (≈ 26.1 µM)
MIC [9]: 0.12 µg/mL (≈ 0.196 µM)

Compound: CCOC(=O)c1cccc(Oc2nc(N)c3c(C)nn(-c4cc(Cl)cc(Cl)c4)c3n2)c1
MNEC [1]: 63 µg/mL

Compound: CCOC(=O)c1cccc(Oc2nc(N)c3cnn(-c4cc(Cl)cc(Cl)c4)c3n2)c1
MNEC [1]: 125 µg/mL

Compound: Cc1nn(-c2cc(Cl)cc(Cl)c2)c2nc(Sc3cccc(C(=O)O)c3)nc(N)c12
MNEC [8]: 1 µg/mL

Compound: Cc1ccc(Oc2nc(N)c3c(C)nn(-c4cc(Cl)cc(Cl)c4)c3n2)cn1
MNEC [1]: 125 µg/mL

Compound: Cc1ccc(Oc2nc(N)c3cnn(-c4cc(Cl)cc(Cl)c4)c3n2)cn1
MNEC [8]: > 125 µg/mL

Compound: Cc1nn2c(N)nc(Oc3ccc4c(O)cc(=O)oc4c3)nc2c1C#N
MNEC [8]: 8 µg/mL

Compound: Cc1ccc(Oc2nc(N)n3ncc(-c4ccc(Cl)c(Cl)c4)c3n2)cn1
MNEC [1]: < 16 µg/mL
MNEC [8]: > 63 µg/mL

Other lines, results leading:

MNEC [1]: > 125 µg/mL
Compound: CCc1nn(-c2cc(Cl)cc(Cl)c2)c2nc(Oc3ccc4c(C)cc(=O)oc4c3)nc(N)c12

MIC (Staphylococcus aureus [2]): 8 µg/mL (≈ 14.8 µM)
MIC (Staphylococcus aureus [3]): 16 µg/mL (≈ 29.6 µM)
MIC (Streptococcus pyogenes): 1 µg/mL (≈ 1.85 µM)
MIC (Staphylococcus aureus [4]): 16 µg/mL (≈ 29.6 µM)
MIC (Staphylococcus aureus [5]): 4 µg/mL (≈ 7.39 µM)
MIC (Staphylococcus aureus [6]): 8 µg/mL (≈ 14.8 µM)
MIC (Enterococcus faecium): > 32 µg/mL
MIC (Staphylococcus aureus [7]): 16 µg/mL (≈ 29.6 µM)
MNEC [8]: 0.5 µg/mL
MIC [9]: 4 µg/mL (≈ 7.39 µM)
Compound: CCc1nn(-c2cc(Cl)cc(Cl)c2)c2nc(Oc3ccc4c(O)c(NC(C)=O)c(=O)oc4c3)nc(N)c12

MNEC [8]: 0.06 µg/mL
Compound: CCc1nn(-c2cc(Cl)cc(Cl)c2)c2nc(Oc3ccc4c(O)cc(=O)oc4c3)nc(N)c12

MNEC [1]: 125 µg/mL
Compound: CCOC(=O)c1cccc(Oc2nc(N)c3c(CC)nn(-c4cc(Cl)cc(Cl)c4)c3n2)c1

MNEC [8]: 0.25 µg/mL
Compound: Cc1nn(-c2cc(Cl)cc(Cl)c2)c2nc(Oc3ccc4c(O)cc(=O)oc4c3)nc(N)c12

MNEC [1]: 125 µg/mL
Compound: CCc1nn(-c2cc(Cl)cc(Cl)c2)c2nc(Oc3ccc4c(N(C)C)cc(=O)oc4c3)nc(N)c12

MNEC [8]: 1 µg/mL
Compound: CCc1nn(-c2cccc(F)c2)c2nc(Oc3ccc4c(O)cc(=O)oc4c3)nc(N)c12

MNEC [8]: 2 µg/mL
Compound: CCOC(=O)c1c(O)oc2cc(Oc3nc(N)c4c(CC)nn(-c5cc(Cl)cc(Cl)c5)c4n3)ccc2c1=O

MNEC [8]: 0.5 µg/mL
Compound: Nc1nc(Oc2ccc3c(O)cc(=O)oc3c2)nc2c1cnn2-c1cc(Cl)cc(Cl)c1

MNEC [8]: 4 µg/mL
Compound: CCc1nn(-c2cc(Cl)cc(Cl)c2)c2nc(Oc3ccc4c(O)cc(=O)oc4c3)nc(NC3CC3)c12

MNEC [1]: < 16 µg/mL
MNEC [8]: > 16 µg/mL
Compound: CCc1nn(-c2cc(Cl)cc(Cl)c2)c2nc(Oc3ccc(C)nc3)nc(N)c12

MIC (Staphylococcus aureus [2]): 2 µg/mL (≈ 3.34 µM)
MIC (Staphylococcus aureus [3]): 4 µg/mL (≈ 6.68 µM)
MIC (Streptococcus pyogenes): 2 µg/mL (≈ 3.34 µM)
MIC (Staphylococcus aureus [4]): 8 µg/mL (≈ 13.4 µM)
MIC (Staphylococcus aureus [5]): 4 µg/mL (≈ 6.68 µM)
MIC (Staphylococcus aureus [6]): 8 µg/mL (≈ 13.4 µM)
MIC (Enterococcus faecium): 16 µg/mL (≈ 26.7 µM)
MIC (Staphylococcus aureus [7]): 8 µg/mL (≈ 13.4 µM)
MNEC [8]: 0.5 µg/mL
MIC [9]: 4 µg/mL (≈ 6.68 µM)
Compound: CCCCNC(=O)Nc1c(O)oc2cc(Oc3nc(N)c4c(CC)nn(-c5cc(Cl)cc(Cl)c5)c4n3)ccc2c1=O

MNEC [8]: 2 µg/mL
Compound: CCc1nn(-c2cc(Cl)cc(Cl)c2)c2nc(Oc3ccc4c(O)c(C(C)=O)c(=O)oc4c3)nc(N)c12
